Test results as given in ChEMBL document CHEMBL2169780, “Design and synthesis of neuroprotective methylthiazoles and modification as NO-chimeras for neurodegenerative therapy” (J Med Chem, 2012).
Activity calls are given as the source filed them. The calls are words filed in the database; no cut-off is given here.

Columns and labels:
[1] = Neuroprotective activity against oxygen-glucose deprivation-induced toxicity in Sprague-Dawley rat primary cortical neurons at 50 uM […] measured after 24 hrs by MTT assay relative to clomethiazole; assay type: functional, Cerebral cortex neuron
[2] = Half life of the compound in phosphate buffer at pH 7.4 by HPLC-UV analysis; assay type: physicochemical
Outline: (§1)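 10 µM compound plus 10 µM internal standard in 100 mM phosphate buffer, pH 7.4, 2% DMSO final, held at room temperature in the autosampler. Repeated HPLC injections with UV detection at 254 nm and a C18 gradient. Parent-to-standard peak-area ratio divided by the time-zero value gives % remaining.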

[3] = Chemical stability of the compound in phosphate buffer at pH 7.4 after 5 days by HPLC-UV analysis; assay type: physicochemical; settings: pH 7.4, 120 h; outline: as §1
[4] = system: Cerebral cortex neuron; assay: Activation of Gamma-aminobutyric acid type-A receptor in Sprague-Dawley rat primary cortical neurons assessed as inhibition of glutamate-induced cytotoxicity at 50 uM incubated for 1 hr prior to glutamate-challenge measured after 24 hrs by MTT assay in presence of picrotoxin; assay type: cell-based
[5] = system: Cerebral cortex neuron; assay: Activation of Gamma-aminobutyric acid type-A receptor in Sprague-Dawley rat primary cortical neurons assessed as inhibition of glutamate-induced cytotoxicity at 50 uM […] measured after 24 hrs by MTT assay; assay type: cell-based
[6] = Drug uptake in C57BL/6 mouse brain at 4.5 umol/kg, ip after 20 mins; assay type: ADME, organism-based; settings: read-out: Drug uptake
Outline: (§2)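 Male C57BL/6 mice, 8–10 weeks, dosed i.p. at 4.5 µmol/kg, four per drug. Brains taken 20 min later and extracted in cold acetonitrile/MeOH (1:1) with internal standard. Parent and metabolite quantified by LC-MS/MS in MRM mode against brain-matrix calibration of 1–100 ng/mL. Mean ± SEM, n=4.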

[7] = system: Mus musculus; assay: Procognitive activity in C57BL/6 mouse assessed as reversal of scopolamine-induced memory deficit at 4.5 umol/kg, ip administered 10 mins post scopolamine-challenge and 20 mins prior to training measured after 24 hrs by step-through passive avoidance test; assay type: functional, organism-based
Outline: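 Male C57BL/6 mice, 8–10 weeks. Scopolamine 1.0 mg/kg i.p. given 30 min before training; drug at 4.5 µmol/kg i.p. given 20 min before training. At 24 h after training, latency to enter the dark compartment was recorded without shock. One-way ANOVA with Bonferroni test.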

[8] = system: Brain; assay: Drug uptake in C57BL/6 mouse brain assessed as [1-[beta-(4-Methyl-5-thiazolyl)ethanol]-4-(3-pyridinyl)]-1H-1,2,3-triazole level at 4.5 umol/kg, ip after 20 mins; assay type: ADME, organism-based; settings: in vivo; outline: as §2
[9] = Neuroprotective activity against oxygen-glucose deprivation-induced toxicity in Sprague-Dawley rat primary cortical neurons assessed as increase in cell survival at 50 uM […] measured after 24 hrs by MTT assay relative to vehicle-treated control; assay type: functional, Cerebral cortex neuron
[10] = system: Hippocampus; assay: Neuroprotective activity against amyloid beta-induced long term potentiation impairment in human APP […] mutant and PS1 M146L mutant transgenic mouse hippocampal slice at 100 uM incubated for 5 mins by field excitatory post-synaptic potential analysis; assay type: functional, tissue-based
Outline: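 APP/PS1 (line 6.2) hippocampal slices, 400 µm, kept at 29°C in oxygenated saline. CA1 fEPSPs recorded in stratum radiatum after a 15 min baseline at about 35% of maximal response. Compound at 100 µM perfused 5 min before theta-burst tetanus of the Schaffer collaterals. LTP analysed at 50–80 min by two-way ANOVA.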

[11] = system: Brain; assay: Drug uptake in C57BL/6 mouse brain assessed as beta-Phenyl-4-methyl-5-thiazoleethanol level at 4.5 umol/kg, ip after 20 mins; assay type: ADME, organism-based; settings: in vivo; outline: as §2

With `Cc1ncsc1C(CO)c1ccc(-c2cccnc2)cc1` (centres undefined) the Activity [1] was 25%.

In the case of `Cc1ncsc1C(OC(=O)C1(CO[N+](=O)[O-])CC1)c1ccccc1` (centres undefined), the half-life [2] was 0.578 h.

For `Cc1ncsc1C(c1ccccc1)n1cc(-c2ccccn2)nn1` (centres undefined), the Activity [1] was 50.9%.

Work on `Cc1ncsc1C(c1ccccc1)n1cc(Cc2ccccc2)nn1` (centres undefined) yielded an Activity [1] of 88.3%.

With `Cc1ncsc1C(c1ccccc1)n1cc(-c2ccccc2)nn1` (centres undefined) the Activity [1] was 57.6%.

In the case of `Cc1ncsc1C(Cc1ccccc1)O[N+](=O)[O-]` (centres undefined), the Stability [3] was “Stable”.

With `Cc1ncsc1C(CO)c1ccccc1` (centres undefined) the Activity [4] was “inactive”, the Activity [5] was “Active” and the Activity [1] was 99.6%. For the same compound, the concentration at 20 min [6] was 32.9 ng/mL.

Work on `Cc1ncsc1CCn1cc(-c2ccccc2)nn1` yielded an Activity [1] of 53.9%.

Work on `Cc1ccc2c(c1)c1c(n2CCc2scnc2C)CCN(C)C1` yielded an Activity [1] of 15.4%.

With `Cc1ncsc1C(CO[N+](=O)[O-])n1cc(-c2cccnc2)nn1` (centres undefined) the Activity [7] was “Active”, the Stability [3] was “Stable” and the Drug uptake [8] was 76.6 ng/mL. For the same compound, the concentration at 20 min [6] was 2.1 ng/mL.

`Cc1ncsc1C(CO)n1nncc1-c1cccnc1` (centres undefined) showed an Activity [1] of 92.9%.

For `Cc1ncsc1CCCl` [CLOMETHIAZOLE], the Activity [9] was 30% and the Activity [10] was “inactive”.

Work on `Cc1ncsc1C(CO)c1ccc(F)cc1` (centres undefined) yielded an Activity [1] of 98.9%.

In the case of `Cc1ncsc1C(CO[N+](=O)[O-])n1nncc1-c1cccnc1` (centres undefined), the Activity [7] was “Active” and the Stability [3] was “Stable”.

In the case of `Cc1ncsc1CCO`, the Activity [1] was 14.11%.

With `Cc1ncsc1C(NC(=O)C1(CO[N+](=O)[O-])CC1)c1ccccc1` (centres undefined) the Stability [3] was “Stable”.

For `Cc1ncsc1CCn1ccnn1`, the Activity [1] was 51.5%.

In the case of `Cc1ncsc1C(O)Cc1ccc(F)cc1` (centres undefined), the Activity [1] was 101%.

In the case of `Cc1ncsc1C(O)c1ccccc1` (centres undefined), the Activity [1] was 94%.

For `Cc1ncsc1C(CO[N+](=O)[O-])c1ccc(F)cc1` (centres undefined), the Activity [7] was “Active” and the Stability [3] was “Stable”.

For `Cc1ncsc1C(NC(=O)OCCCCO[N+](=O)[O-])c1ccccc1` (centres undefined), the Activity [7] was “Active” and the Stability [3] was “Stable”.

With `Cc1ncsc1C(NC(=O)OCC1(CO[N+](=O)[O-])CC1)c1ccccc1` (centres undefined) the half-life [2] was 50 h, the Activity [7] was “Active” and the Activity [10] was “inactive”.

With `Cc1ncsc1C(OCCOCCO[N+](=O)[O-])c1ccccc1` (centres undefined) the Activity [7] was “Active” and the Stability [3] was “Stable”.

For `Cc1ncsc1C(OC(=O)C1(C)CC1)c1ccccc1` (centres undefined), the half-life [2] was 6.33 h.

For `Cc1ncsc1C(c1ccccc1)n1cc(-c2ccsc2)nn1` (centres undefined), the Activity [1] was 62%.

In the case of `Cc1ncsc1C(c1ccccc1)n1cc(-c2ccncc2)nn1` (centres undefined), the Activity [1] was 90.2%.

`Cc1ncsc1C(c1ccccc1)n1cc(-c2cncn2C)nn1` (centres undefined) showed an Activity [1] of 93.9%.

For `Cc1ncsc1C(c1ccccc1)n1cc(-c2cncc(O)c2)nn1` (centres undefined), the Activity [1] was 104%.

For `Cc1ncsc1C(O)Cc1ccccc1` (centres undefined), the Activity [1] was 102%.

With `Cc1ncsc1C(O)c1ccc(Cl)cc1` (centres undefined) the Activity [1] was 25%.

With `Cc1ncsc1C(c1ccccc1)n1ccnn1` (centres undefined) the Activity [1] was 58.1%.

Work on `Cc1ncsc1C(c1ccc(F)cc1)n1cc(-c2cccnc2)nn1` (centres undefined) yielded an Activity [1] of 87.2%.

With `NCc1cc(O)no1` the Activity [4] was “inactive” and the Activity [5] was “Active”.

`Cc1ncsc1C(O)c1ccc(F)cc1` (centres undefined) showed an Activity [1] of 36.8%.

With `Cc1ncsc1C(CO)n1cc(-c2cccnc2)nn1` (centres undefined) the Activity [4] was “inactive”, the Activity [5] was “Active” and the Activity [1] was 107.3%. It also gave a concentration at 20 min [6] of 56.4 ng/mL.

In the case of `Cc1ncsc1C(OCCOCCO)c1ccccc1` (centres undefined), the Activity [4] was “inactive”, the Activity [5] was “Active” and the Activity [1] was 114.1%.

With `Cc1ncsc1C(CO[N+](=O)[O-])c1ccccc1` (centres undefined) the Drug uptake [11] was 9.5 ng/mL, the Activity [7] was “Active” and the Stability [3] was “Stable”. For the same compound, the Activity [10] was “Active” and the concentration at 20 min [6] was 9.5 ng/mL.

Work on `Cc1ncsc1C(c1ccccc1)n1cc(-c2cccnc2)nn1` (centres undefined) yielded an Activity [1] of 108%.

Compound `COC(c1ccccc1)c1scnc1C` (centres undefined) has an Activity [1] of 110.2%.

With `Cc1ncsc1CCn1cc(-c2cccnc2)nn1` the Activity [4] was “inactive” and the Activity [1] was 99.6%.
